Measurements taken from ChEMBL document CHEMBL3616437, “Thiazole compounds with activity against Cryptococcus gattii and Cryptococcus neoformans in vitro” (Eur J Med Chem, 2015).
Activity calls are given as the source filed them. The rule behind the calls is not given here.

What was measured:
Cryptococcus neoformans [1] = assay: Ratio of compound MIC for Cryptococcus neoformans F10 in presence of fluconazole to compound MIC for Cryptococcus neoformans F10 in absence of fluconazole by checkerboard microtiter test; format: functional
In short: (§1)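 Checkerboard microdilution: eight two-fold dilutions of test compound (0.11 to 15.6 µM) crossed with amphotericin B (0.025 to 3.9 µM, in DMSO) or fluconazole (0.48 to 62.5 µM, in water). Inoculum per CLSI M27-A3 in RPMI-MOPS pH 7.0, 1-5 x10^3 cells/mL. Growth 48 to 72 h. Effective MIC is the combination concentration giving complete inhibition. FICs derived from MICs in combination versus alone.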

Cryptococcus neoformans [2] = assay: Ratio of compound MIC for Cryptococcus neoformans 96806 in presence of amphotericin B to compound MIC for Cryptococcus neoformans 96806 in absence of amphotericin B by checkerboard microtiter test; format: functional; in short: as §1
[3] = tested on: Cryptococcus gattii species complex; assay: Ratio of compound MIC for Cryptococcus gattii 23/10993 in presence of fluconazole to compound MIC for Cryptococcus gattii 23/10993 in absence of fluconazole by checkerboard microtiter test; format: functional, Cryptococcus bacillisporus; in short: as §1
Cryptococcus neoformans [4] = assay: Ratio of compound MIC for Cryptococcus neoformans 27JF in presence of fluconazole to compound MIC for Cryptococcus neoformans 27JF in absence of fluconazole by checkerboard microtiter test; format: functional; in short: as §1
[5] = tested on: Cryptococcus bacillisporus; assay: Ratio of compound MIC for Cryptococcus gattii ATCC 32608 in presence of amphotericin B to compound MIC for Cryptococcus gattii ATCC 32608 in absence of amphotericin B by checkerboard microtiter test; format: functional; in short: as §1
[6] = tested on: Cryptococcus gattii species complex; assay: Ratio of compound MIC for Cryptococcus gattii L28/02 in presence of amphotericin B to compound MIC for Cryptococcus gattii L28/02 in absence of amphotericin B by checkerboard microtiter test; format: functional, Cryptococcus bacillisporus; in short: as §1
[7] = tested on: Cryptococcus gattii species complex; assay: Ratio of compound MIC for Cryptococcus gattii LMM818 in presence of amphotericin B to compound MIC for Cryptococcus gattii LMM818 in absence of amphotericin B by checkerboard microtiter test; format: functional, Cryptococcus bacillisporus; in short: as §1
Cryptococcus neoformans [8] = assay: Ratio of compound MIC for Cryptococcus neoformans 5396 in presence of amphotericin B to compound MIC for Cryptococcus neoformans 5396 in absence of amphotericin B by checkerboard microtiter test; format: functional; in short: as §1
Cryptococcus gattii [9] = assay: Ratio of compound MIC for Cryptococcus gattii ATCC 24065 in presence of fluconazole to compound MIC for Cryptococcus gattii ATCC 24065 in absence of fluconazole by checkerboard microtiter test
[10] = tested on: Cryptococcus gattii species complex; assay: Ratio of compound MIC for Cryptococcus gattii 196L/03 in presence of fluconazole to compound MIC for Cryptococcus gattii 196L/03 in absence of fluconazole by checkerboard microtiter test; format: functional, Cryptococcus bacillisporus; in short: as §1
Cryptococcus neoformans [11] = assay: Ratio of compound MIC for Cryptococcus neoformans 27JF in presence of amphotericin B to compound MIC for Cryptococcus neoformans 27JF in absence of amphotericin B by checkerboard microtiter test; format: functional; in short: as §1
[12] = tested on: Cryptococcus gattii species complex; assay: Ratio of compound MIC for Cryptococcus gattii 135L/03 in presence of amphotericin B to compound MIC for Cryptococcus gattii 135L/03 in absence of amphotericin B by checkerboard microtiter test; format: functional, Cryptococcus bacillisporus
Cryptococcus neoformans [13] = assay: Ratio of compound MIC for Cryptococcus neoformans LMM820 in presence of fluconazole to compound MIC for Cryptococcus neoformans LMM820 in absence of fluconazole by checkerboard microtiter test; format: functional; in short: as §1
Cryptococcus gattii [14] = assay: Ratio of compound MIC for Cryptococcus gattii ATCC 24065 in presence of amphotericin B to compound MIC for Cryptococcus gattii ATCC 24065 in absence of amphotericin B by checkerboard microtiter test
[15] = tested on: Cryptococcus gattii species complex; assay: Ratio of compound MIC for Cryptococcus gattii 1913ER in presence of fluconazole to compound MIC for Cryptococcus gattii 1913ER in absence of fluconazole by checkerboard microtiter test; format: functional, Cryptococcus bacillisporus; in short: as §1
Cryptococcus neoformans [16] = assay: Ratio of compound MIC for Cryptococcus neoformans F10 in presence of amphotericin B to compound MIC for Cryptococcus neoformans F10 in absence of amphotericin B by checkerboard microtiter test; format: functional; in short: as §1
[17] = tested on: Cryptococcus gattii species complex; assay: Ratio of compound MIC for Cryptococcus gattii 1913ER in presence of amphotericin B to compound MIC for Cryptococcus gattii 1913ER in absence of amphotericin B by checkerboard microtiter test; format: functional, Cryptococcus bacillisporus; in short: as §1
[18] = tested on: Cryptococcus gattii species complex; assay: Ratio of compound MIC for Cryptococcus gattii 135L/03 in presence of fluconazole to compound MIC for Cryptococcus gattii 135L/03 in absence of fluconazole by checkerboard microtiter test; format: functional, Cryptococcus bacillisporus; in short: as §1
Cryptococcus neoformans [19] = assay: Ratio of compound MIC for Cryptococcus neoformans ATCC 24067 in presence of fluconazole to compound MIC for Cryptococcus neoformans ATCC 24067 in absence of fluconazole by checkerboard microtiter test; format: functional; in short: as §1
[20] = tested on: Cryptococcus gattii species complex; assay: Ratio of compound MIC for Cryptococcus gattii ICB181 in presence of fluconazole to compound MIC for Cryptococcus gattii ICB181 in absence of fluconazole by checkerboard microtiter test; format: functional, Cryptococcus bacillisporus; in short: as §1
[21] = tested on: Cryptococcus gattii species complex; assay: Ratio of compound MIC for Cryptococcus gattii LMM818 in presence of fluconazole to compound MIC for Cryptococcus gattii LMM818 in absence of fluconazole by checkerboard microtiter test; format: functional, Cryptococcus bacillisporus; in short: as §1
[22] = tested on: Cryptococcus gattii species complex; assay: Ratio of compound MIC for Cryptococcus gattii 196L/03 in presence of amphotericin B to compound MIC for Cryptococcus gattii 196L/03 in absence of amphotericin B by checkerboard microtiter test; format: functional, Cryptococcus bacillisporus; in short: as §1
[23] = tested on: Cryptococcus gattii species complex; assay: Ratio of compound MIC for Cryptococcus gattii L27/01 in presence of fluconazole to compound MIC for Cryptococcus gattii L27/01 in absence of fluconazole by checkerboard microtiter test; format: functional, Cryptococcus bacillisporus; in short: as §1
Cryptococcus neoformans [24] = assay: Ratio of compound MIC for Cryptococcus neoformans ATCC 62066 in presence of fluconazole to compound MIC for Cryptococcus neoformans ATCC 62066 in absence of fluconazole by checkerboard microtiter test; format: functional; in short: as §1
[25] = tested on: Cryptococcus gattii species complex; assay: Ratio of compound MIC for Cryptococcus gattii 23/10993 in presence of amphotericin B to compound MIC for Cryptococcus gattii 23/10993 in absence of amphotericin B by checkerboard microtiter test; format: functional, Cryptococcus bacillisporus; in short: as §1
Cryptococcus neoformans [26] = assay: Ratio of compound MIC for Cryptococcus neoformans 5396 in presence of fluconazole to compound MIC for Cryptococcus neoformans 5396 in absence of fluconazole by checkerboard microtiter test; format: functional; in short: as §1
[27] = tested on: Cryptococcus gattii species complex; assay: Ratio of compound MIC for Cryptococcus gattii L27/01 in presence of amphotericin B to compound MIC for Cryptococcus gattii L27/01 in absence of amphotericin B by checkerboard microtiter test; format: functional, Cryptococcus bacillisporus; in short: as §1
[28] = tested on: Cryptococcus gattii species complex; assay: Antifungal activity against Cryptococcus gattii 196L/03 assessed as reduction in ergosterol content at MIC after 24 hrs by spectrophotometric analysis; format: functional, organism-based; details: Cryptococcus bacillisporus
In short: (§2)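 Pellet washed and weighed, then saponified in 25% ethanolic KOH at 85°C for 1 h. Extracted with water and n-heptane, read at 282 and 230 nm. Ergosterol taken from a standard curve and expressed as % of growth control.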

[29] = tested on: Cryptococcus gattii species complex; assay: Antifungal activity against Cryptococcus gattii L27/01 assessed as reduction in ergosterol content at MIC after 24 hrs by spectrophotometric analysis; format: functional, organism-based; details: Cryptococcus bacillisporus; in short: as §2
[30] = Selectivity index, ratio of IC50 for African green monkey Vero cells to MIC for Cryptococcus gattii ATCC 24065; format: toxicity, cell-based

Structure (SMILES) | fractional inhibitory concentration index (FICI) (Cryptococcus neoformans [1]) | fractional inhibitory concentration index (FICI) (Cryptococcus neoformans [2]) | fractional inhibitory concentration index (FICI) [3] | fractional inhibitory concentration index (FICI) (Cryptococcus neoformans [4]) | fractional inhibitory concentration index (FICI) [5] | fractional inhibitory concentration index (FICI) [6] | fractional inhibitory concentration index (FICI) [7] | fractional inhibitory concentration index (FICI) (Cryptococcus neoformans [8]) | fractional inhibitory concentration index (FICI) (Cryptococcus gattii [9]) | fractional inhibitory concentration index (FICI) [10] | fractional inhibitory concentration index (FICI) (Cryptococcus neoformans [11]) | fractional inhibitory concentration index (FICI) [12] | fractional inhibitory concentration index (FICI) (Cryptococcus neoformans [13]) | fractional inhibitory concentration index (FICI) (Cryptococcus gattii [14]) | fractional inhibitory concentration index (FICI) [15] | fractional inhibitory concentration index (FICI) (Cryptococcus neoformans [16]) | fractional inhibitory concentration index (FICI) [17] | fractional inhibitory concentration index (FICI) [18] | fractional inhibitory concentration index (FICI) (Cryptococcus neoformans [19]) | fractional inhibitory concentration index (FICI) [20] | also measured
C(=N\Nc1nc(-c2ccccc2)cs1)/C1CCCCC1 | 4.47 | 2.67 | 1.47 | 6.8 | 2.58 | 1.34 | 2.58 | 1.15 | 1.58 | 2.47 | 2.58 | 2.67 | 4.24 | 1.72 | 2.09 | 2.62 | 1.47 | 2.47 | 3.59 | 2.58 | fractional inhibitory concentration index (FICI) [21]: 2.47; fractional inhibitory concentration index (FICI) [22]: 3.97; fractional inhibitory concentration index (FICI) [23]: 4.23; fractional inhibitory concentration index (FICI) (Cryptococcus neoformans [24]): 2.04; fractional inhibitory concentration index (FICI) [25]: 2.67; fractional inhibitory concentration index (FICI) (Cryptococcus neoformans [26]): 2.4; fractional inhibitory concentration index (FICI) [27]: 1.34
C[C@@H]1[C@H](O)[C@@H](C)/C=C/C=C/C=C/C=C/C=C/C=C/C=C/[C@H](O[C@@H]2O[C@H](C)[C@@H](O)[C@H](N)[C@@H]2O)C[C@@H]2O[C@](O)(C[C@@H](O)C[C@@H](O)[C@H](O)CC[C@@H](O)C[C@@H](O)CC(=O)O[C@H]1C)C[C@H](O)[C@H]2C(=O)O [AMPHOTERICIN B] | – | – | – | – | – | – | – | – | – | – | – | – | – | – | – | – | – | – | – | – | Activity [28]: inactive; Activity [29]: inactive
COc1ccc(-c2csc(N/N=C(\C)CCO)n2)cc1 | 4.33 | 2.78 | 2.28 | 7.44 | 3.14 | 2.78 | 4.98 | 1.58 | 0.88 | 1.95 | 2.67 | 4.98 | 2.1 | 2.98 | 2.47 | 2.47 | 2.78 | 2.38 | 1.92 | 1.99 | Activity [28]: inactive; fractional inhibitory concentration index (FICI) [21]: 2.32; fractional inhibitory concentration index (FICI) [22]: 9.38; fractional inhibitory concentration index (FICI) [23]: 2.14; fractional inhibitory concentration index (FICI) (Cryptococcus neoformans [24]): 2.3; selectivity ratio [30]: 222; fractional inhibitory concentration index (FICI) [25]: 3.51; Activity [29]: inactive; fractional inhibitory concentration index (FICI) (Cryptococcus neoformans [26]): 1.32; fractional inhibitory concentration index (FICI) [27]: 4.61
COc1ccc(-c2csc(N/N=C/C3CCCCC3)n2)cc1 | 2.46 | 1.46 | 2.46 | 4.59 | 2.78 | 2.18 | 1.46 | 2.07 | 2.43 | 2.28 | 2.78 | 1.46 | 4.59 | 2 | 2.46 | 1.46 | 1.75 | 2.71 | 3.97 | 4.46 | fractional inhibitory concentration index (FICI) [21]: 1.19; fractional inhibitory concentration index (FICI) [22]: 1.58; fractional inhibitory concentration index (FICI) [23]: 1.18; fractional inhibitory concentration index (FICI) (Cryptococcus neoformans [24]): 3.58; selectivity ratio [30]: 25.6; fractional inhibitory concentration index (FICI) [25]: 2.36; fractional inhibitory concentration index (FICI) (Cryptococcus neoformans [26]): 3.48; fractional inhibitory concentration index (FICI) [27]: 2.66
c1ccc(-c2csc(NN=C3CCCC3)n2)cc1 | 1.98 | 2.46 | 4.23 | 3.33 | 1.7 | 2.66 | 2.58 | 4.86 | 3.71 | 1.84 | 2.66 | 1.46 | 4.46 | 1.2 | 2.45 | 2.58 | 1.04 | 2.45 | 4.46 | 4.58 | fractional inhibitory concentration index (FICI) [21]: 1.59; fractional inhibitory concentration index (FICI) [22]: 1.46; fractional inhibitory concentration index (FICI) [23]: 1.45; fractional inhibitory concentration index (FICI) (Cryptococcus neoformans [24]): 2.46; fractional inhibitory concentration index (FICI) [25]: 2.18; fractional inhibitory concentration index (FICI) (Cryptococcus neoformans [26]): 3.46; fractional inhibitory concentration index (FICI) [27]: 2.48
OC(Cn1cncn1)(Cn1cncn1)c1ccc(F)cc1F [FLUCONAZOLE] | – | – | – | – | – | – | – | – | – | – | – | – | – | – | – | – | – | – | – | – | Activity [28]: Active; selectivity ratio [30]: 7.87; Activity [29]: Active
